# Compounds with a hit are over-represented: about 4.4% of the library has one in this group of screens.
# HSF1 inhib: HSF1 inhibitors in luciferase reporter cells, primary screen, cell-based, NIH3T3, luminescence; actives 0.77% (n = 300,000); activity change, negative = inhibition, % at 7.5 µM (by protocol); NIH3T3-HGL HSE-luciferase, MG132-induced, luminescence 8 h; stronger effect = lower value;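 active means more than half of replicate wells show activity change below -50%, luminescence cut by over half; inconclusive means some wells, but at most half, below -50%; inactive means no replicate well below -50%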;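 further: luciferase reports HSF-1 transcriptional activity via heat shock element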
# HSF1 activator: HSF-1 activators, primary screen, NIH3T3-HGL cells, MG132 stress, luminescence, single point | activation, % at 9 µM | actives 1.7% (n = 300,000) | NIH3T3-HGL HSF-1 luciferase reporter, 8 h; 100% = twice DMSO control signal;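 active means mean replicate activation of at least 50% with a set share of replicates each reaching 50%; inconclusive means only one of those two conditions met; inactive means mean below 50% and too few replicates reaching it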
# T cruzi inh: inhibitors of intracellular T. cruzi growth, primary screen, luminescence, NIH3T3 host cells; inhibition, % (concentration not given with the values); T. cruzi beta-gal in NIH3T3, 90 h; actives 1.4% (n = 300,000);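 active means mean inhibition across valid replicates above about 55%, limit read from the data; inconclusive means mean below that limit but half or more replicates reach it; inactive means mean below it, under half of replicates reach it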;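 further: signal also drops with host cell toxicity which is not excluded here; higher percent means less beta-gal luminescence so fewer parasites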
#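 System: Mouse NIH/3T3 fibroblasts infected with β-gal-expressing T. cruzi Tulahuen C4 | Quantity: NIH/3T3 cells, 5,000 per well | Reagent: 5000 reporter trypomastigotes per well | Dosing: Compound pinned at 50 nL/well, DMSO | Schedule: 3 h host attachment, then at least 90 h co-culture | Detection: GalScreen luminescence, 60 min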
# Calb FLC: C. albicans growth inhibition with fluconazole, primary screen, CaCi-2 strain, Alamar Blue fluorescence | C. albicans CaCi-2 + fluconazole, 48 h | growth inhibition, % (test concentration not listed) | actives 0.57% (n = 300,000) | AID 1979, 2009;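 active means growth inhibition above about 58% in most replicates, limit read from the data, passing the limit was not always enough; inconclusive means exactly half the replicates above a set limit; inactive means most replicates below a set limit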;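 further: all wells also contain fluconazole at 8 µg/ml as a sub-toxic cotreatment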
# HIF activator: HIF pathway transcriptional activators, primary screen, cell-based, U2OS HRE-luciferase, luminescence | U2OS HRE-luciferase reporter; normalized: DMSO 0%, desferrioxamine 100% | actives 0.32% (n = 300,000) | activation, % at 7.5 µM (by protocol) | AID 1910, 2009;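 active means mean activation of at least 10% of the iron chelator positive control signal, with at least half of replicates also reaching 10%; inconclusive means mean and replicate majority disagree about reaching 10%; inactive means mean and most replicates under 10%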
# Numbers stand for hits; . = inactive; ? = inconclusive; / = no result shown.
SMILES,HSF1 inhib,HSF1 activator,T cruzi inh,Calb FLC,HIF activator
O=C(Nc1ccc(-n2ccnc2P(=O)(O)c2ccccc2)cc1)c1ccccc1Cl,-55.0,.,.,.,.
CCC1CCc2sc(C(=O)NC3CCN(Cc4ccccc4)CC3)cc2C1 (stereo not drawn),.,.,60,.,.
CN(C)CCCN(C(=O)c1cccs1)c1nc2cc3c(cc2s1)OCO3,.,.,67,.,.
Cc1cc(C(=O)COC(=O)c2ccc(O)cc2)c(C)n1-c1ccccc1F,-63,.,.,.,.
O=C(Cn1nc(-c2ccccc2)c2ccccc2c1=O)NN1CCOCC1,.,.,.,.,.
Cc1nn(C)cc1C(C(=O)NC1CCCCC1)N(Cc1ccc(F)cc1)C(=O)c1cnccn1 (stereo not drawn),.,.,.,.,.
Cn1c(C(=O)Nc2ccc3c(c2)OCCO3)cc2sccc21,.,.,.,.,.
CC1CCN(c2c([N+](=O)[O-])nn(-c3ccc4c(c3)OCCO4)[n+]2[O-])CC1,.,.,62,.,.
CCOc1cc(/C=N/Nc2nnc(C)n2N)ccc1O,.,58,.,.,.
CC(=O)N1CCN(c2ccc(NC(=O)c3ccccc3Cl)cc2)CC1,.,.,.,.,.
O=C(NCc1ccccc1Cl)c1ccc2nnsc2c1,.,.,.,.,.
CCCCCCCCCS(=O)(=O)N/N=C/c1cccc([N+](=O)[O-])c1,.,.,.,.,71
CCOC(=O)CNC(=O)Cc1ccc(Cl)cc1,.,.,.,.,.
CN1/C(=C\C(=S)NC(=O)c2cccc(Br)c2)C(C)(C)c2ccccc21,.,.,.,.,.
CC(C)N(CCNC(=O)c1nn(Cc2ccccc2)c(=O)c2ccccc12)C(C)C,.,.,54.6,.,.
COc1cccc(N=c2oc3ccccc3cc2-c2nc3ccccc3[nH]2)c1,.,71,.,.,.
O=C(c1ccccc1)n1c(=O)cc[nH]c1=O,.,.,.,.,.
COc1cc(NC(=O)COC(=O)/C=C/c2c(C)nn(-c3ccc(F)cc3)c2Cl)cc(OC)c1,.,.,60.0,.,.
c1ccc(-c2ccc3c(c2)c2c4n3CCN=C4CCC2)cc1,.,.,.,99,.
COc1ccc(OC)c(/C=C/C(=O)NC2=NCCS2)c1,.,.,.,.,.
COc1ccc(Nc2nc(-c3cccc([N+](=O)[O-])c3)nc3ccccc23)cc1,.,.,65,.,.
CCNC(=S)N1CCN(c2ccc([N+](=O)[O-])cc2)CC1,.,.,.,.,.
O=C(Nc1nccs1)c1ccc(-c2ccc(F)cc2)o1,.,73,.,.,.
CC(C)NC(=O)CC1C(=O)N(Cc2ccccc2)C(C)c2nc3ccccc3n21 (stereo not drawn),.,.,.,.,.
CC1=N/C(=C\c2ccccc2Cl)C(=O)O1,.,.,.,.,.
SMILES,HSF1 inhib,HSF1 activator,T cruzi inh,Calb FLC,HIF activator
COc1cccc(C(=O)Nc2cccc3cccnc23)c1OC,.,.,.,.,.
CN(C(=O)COC(=O)c1cc([N+](=O)[O-])ccc1Cl)c1ccccc1,.,.,.,.,.
CCCCCC1(C)NC(=S)N(c2ccccc2)N1 (stereo not drawn),.,.,.,/,.
O=C1CCC2S/C(=C/Nc3ccc(C(F)(F)F)cc3)C(=O)N12 (stereo not drawn),-65.1,.,.,.,.
CCc1nn(CCCC(=O)NCc2cc(Br)ccc2OC)c(=O)c2cc3occc3n12,.,.,.,.,.
CC(=O)Nc1nc(-c2cccc3ccccc23)cs1,.,.,57,.,.
COc1ccc(CCNC(=O)CSc2nn(-c3ccccc3)c(=S)s2)cc1OC,.,.,.,.,.
CC(C)n1c(N2CCN(C(=O)Nc3ccc(Cl)cc3)CC2)nc2ccccc21,.,.,.,73,.
COC(=O)c1ccc(C(=O)OC)c(NC(=O)CSc2cccc[n+]2[O-])c1,.,.,.,113,.
Oc1c(C=C2N=c3ccccc3=N2)sc(=S)n1-c1ccccc1,.,.,.,.,22.5
COc1ccc(CNC(=O)c2ccc(CS(=O)(=O)c3ccc(Br)cc3)o2)cc1,-68,.,.,.,.
O=S(=O)(c1ccccc1)c1ncc(C(F)(F)F)cc1Cl,.,?,.,.,.
CCOC(=O)c1cnc(-n2nc(C)cc2C)nc1NNc1nc(-c2ccccc2)cc(-c2ccccc2)n1,.,.,.,.,18.4
CCOc1cccc(C(=O)NNC(=O)CCC(=O)O)c1,.,.,.,.,.
CC(C)CCNC(=O)C1CCCN1C(=O)NC1CCCCC1 (stereo not drawn),-72,.,.,.,.
Cc1ccc(CNC(=O)C(CC(C)C)OC(=O)c2ccco2)cc1 (stereo not drawn),.,.,.,.,.
Cc1oc(-c2ccc(Cl)cc2)nc1CN1CCC(C(=O)NCCCN2CCOCC2)CC1,.,.,.,.,.
COCCn1c(SC(C)C(=O)NCC2CCCO2)nc2sc3c(c2c1=O)CCC3 (stereo not drawn),.,.,.,.,.
C/C(N)=C(/C#N)C(=O)CSc1nn(-c2ccc(Cl)cc2)c(=S)s1,.,99.3,.,.,.
Nc1ncnc2oc(-c3ccco3)c(-c3ccco3)c12,-53,.,.,.,.
Cc1ccc(S(=O)(=O)NCCOc2nc(N(C)C)nc(N(C)C)n2)cc1,.,.,.,.,.
Clc1ccc(-c2nnc(-c3ccc(Br)o3)o2)c(Cl)c1,.,60,.,.,.
CC1(C(=O)OCC(=O)Nc2ccc3ccccc3c2)CC1(Cl)Cl (stereo not drawn),.,66.0,.,.,.
O=C(COC(=O)c1cccs1)c1ccc2c(c1)OCCO2,-52.2,.,.,.,.
O=[N+]([O-])c1ccc2c(c1)nc1n2CCN(C2CCCCC2)C1,.,53,.,.,.
SMILES,HSF1 inhib,HSF1 activator,T cruzi inh,Calb FLC,HIF activator
CCOc1cc(NC(=O)c2cccs2)c(OCC)cc1NC(=O)CCC(=O)NCCN1CCOCC1,.,.,.,.,.
Cc1cccc(-c2nc(Nc3ccc(N4CCOCC4)cc3)c3ccccc3n2)c1,.,.,56,.,.
CCc1c(C)sc(NC(=O)c2noc(C)c2[N+](=O)[O-])c1C#N,.,.,.,?,.
COc1ccc(-n2c(C)c(C)c3c(N)ncnc32)cc1,-57.3,.,.,.,.
Cc1cccc(/C=C/c2nc3ccccc3c(=O)[nH]2)c1,.,.,.,.,.
CC(C)Cn1cc(Cl)c(=O)n(CC(C)C)c1=O,.,.,.,.,.
O=C1c2ccccc2C(=O)c2c1oc(C(F)(F)F)c2C(=O)c1ccccc1,-78,.,59,.,.
COc1ccc(C2NC(=O)CCC2[N+](=O)[O-])c(OC)c1 (stereo not drawn),.,55.9,.,.,.
Cc1cc(C(=O)OCC(=O)Nc2c(F)cccc2F)c(C)n1-c1ccccc1,.,.,.,.,.
O=C(NCc1ccccc1Cl)C1CCN(S(=O)(=O)c2ccc(N3CCCC3=O)cc2)CC1,.,.,.,.,.
